According to paper PMC6069912 (ESMO Open, 2018):
*1 amine or outer side, *2 acyl side, *3 side chain or, on linkers, in order; H or OH if unused. Where a SMILES comes first, the peptide text is derived from it. Side-chain parts run from the residue outwards. [ ]: non-standard residue; d: D form. The star is where a group is joined. Ethylenediamine = C(CN[*:2])N[*:1]; Hyp = O=C(O)[C@@H]1C[C@@H](O)CN1; Phg = N[C@H](C(=O)O)c1ccccc1; CO = O=C([*:1])[*:2]; Bn = c1ccc(C*)cc1

Columns and labels:
Assay type in all cases: in vivo, human
Ki-67 = Ki-67 staining of tumour samples before and during pasireotide; conditions: assessed before and during treatment in four patients
[1] = test system: IGF-1, IGF-2, IGFBP2, IGFBP3, S100B, MIA; test: Serum secretion and melanoma response biomarkers over time; conditions: patients
Method in brief: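 Serum S100B, MIA, IGF-1, IGF-2, IGFBP2 and IGFBP3 were followed over time in patients receiving the test compound SC tid (300–1200 µg escalation, optionally followed by 80 mg long-acting IM every 28 days). Results were summarised descriptively.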

[2] = Pharmacokinetics of pasireotide SC in patients, non-compartmental analysis
Method in brief: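 Patients received the test compound SC at 300–1200 µg tid during the dose-escalation phase. […] was sampled on days 1 and 8 of each of the four dose-escalation cycles and monthly during follow-up. Non-compartmental analysis gave Cmax and Cmin on days 1 and 8 of each cycle, and AUC0–2h at steady state.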

[3] = test system: BRAF-WT and NRAS-WT metastatic melanoma; test: Antitumour activity: tumour response by RECIST 1.0; conditions: n=10, two patients, 95% CI 2.5 to 55.6; by CT or MRI and 18-FDG-PET
Method in brief: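 Patients with measurable RECIST 1.0 disease and ≥1 lesion suitable for 18-FDG-PET SUV measurement received the test compound SC at 300, 600, 900 and 1200 µg tid by intrapatient escalation for ≤8 weeks, optionally followed by 80 mg long-acting IM every 28 days. Investigators assessed response by RECIST 1.0 on CT/MRI on days 57, 113 and 169 and at end of treatment, and by adapted EORTC criteria on 18-FDG-PET on days 29 and 57. Efficacy set: ≥1 dose; 95% CI.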

[4] = test system: patient with BRAF-WT and NRAS-WT stage IVc cutaneous melanoma; test: Individual patient response summary: ascites and weight; conditions: patient number 4, after readministration of pasireotide
[5] = test system: patients with BRAF-WT and NRAS-WT metastatic melanoma; test: Phase I safety: adverse events
Method in brief: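 Open-label intrapatient escalation of the test compound SC at 300, 600, 900 and 1200 µg tid over an 8-week dose-escalation phase. At each visit, monitoring covered laboratory tests, ECG, vital signs, physical examination and gall bladder ultrasound, with AEs recorded in the eCRF. AEs of any relationship were tabulated by preferred term and by the dose level at which they started. Safety set: ≥1 dose plus ≥1 post-baseline safety assessment.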

[6] = dose-escalation phase, AEs started at 300 µg tid SC, safety set n=10
[7] = dose-escalation phase, AEs started at 600 µg tid SC, safety set n=10
[8] = dose-escalation phase, AEs started at 900 µg tid SC, safety set n=10
[9] = dose-escalation phase, AEs started at 1200 µg tid SC, safety set n=10
[10] = dose-escalation phase, all patients (all dose levels), safety set n=10
[11] = overall (dose-escalation phase+follow-up phase), all patients, safety set n=10

Compound: NCCCC[C@@H]1NC(=O)[C@@H](Cc2c[nH]c3ccccc23)NC(=O)[C@H](c2ccccc2)NC(=O)[C@@H]2C[C@@H](OC(=O)NCCN)CN2C(=O)[C@H](Cc2ccccc2)NC(=O)[C@H](Cc2ccc(OCc3ccccc3)cc2)NC1=O [pasireotide] (cyclo([Hyp]([CO-Ethylenediamine])[Phg][dW]KY(Bn)F))
- Tumour samples with decreases in Ki-67 staining following treatment (Ki-67): Three of the four
- Serum level of IGF-1 during treatment ([1]; over time): decrease
- Serum level of IGF-2 during treatment ([1]; over time): decrease
- Serum level of MIA during treatment ([1]; over time): decrease
- Serum level of S100B during treatment ([1]; over time): decrease
- IGFBP2 serum levels with time ([1]; serum): increase
- IGFBP3 levels with time ([1]; serum): decrease
- Accumulation ratio of AUC0–2h ([2]; 300 µg three times a day SC, patients): 147%
- AUC0–2h, Cmax and Cmin versus dose ([2]; mean plasma concentration versus time profiles on day 8, 300-1200 µg tid SC): increased with the increasing dose
- Best overall DCR (stable disease or better) [3]: 20%
- Improvement in ascites [4]: from grade 2 to grade 1
- Reduction in weight ([4]; ascites): from 85 kg to 63 kg
- Tolerability in patients with BRAF-WT and NRAS-WT melanoma ([5]; authors' overall conclusion): safe and well tolerated
- Chills, AE regardless of study drug relationship [5, 6]: 0 n (%)
- Diarrhoea, AE regardless of study drug relationship [5, 6]: 4 (40) n (%)
- Fatigue, AE regardless of study drug relationship [5, 6]: 2 (20) n (%)
- Hyperglycaemia, AE regardless of study drug relationship [5, 6]: 2 (20) n (%)
- Hypophosphatemia, AE regardless of study drug relationship [5, 6]: 1 (10) n (%)
- Nausea, AE regardless of study drug relationship [5, 6]: 3 (30) n (%)
- Tumour pain, AE regardless of study drug relationship [5, 6]: 2 (20) n (%)
- Chills, AE regardless of study drug relationship [5, 7]: 1 (10) n (%)
- Diarrhoea, AE regardless of study drug relationship [5, 7]: 1 (10) n (%)
- Fatigue, AE regardless of study drug relationship [5, 7]: 0 n (%)
- Hyperglycaemia, AE regardless of study drug relationship [5, 7]: 0 n (%)
- Hypophosphatemia, AE regardless of study drug relationship [5, 7]: 1 (10) n (%)
- Nausea, AE regardless of study drug relationship [5, 7]: 2 (20) n (%)
- Tumour pain, AE regardless of study drug relationship [5, 7]: 0 n (%)
- Chills, AE regardless of study drug relationship [5, 8]: 1 (10) n (%)
- Diarrhoea, AE regardless of study drug relationship [5, 8]: 0 n (%)
- Fatigue, AE regardless of study drug relationship [5, 8]: 0 n (%)
- Hyperglycaemia, AE regardless of study drug relationship [5, 8]: 0 n (%)
- Hypophosphatemia, AE regardless of study drug relationship [5, 8]: 1 (10) n (%)
- Nausea, AE regardless of study drug relationship [5, 8]: 1 (10) n (%)
- Tumour pain, AE regardless of study drug relationship [5, 8]: 0 n (%)
- Chills, AE regardless of study drug relationship [5, 9]: 0 n (%)
- Diarrhoea, AE regardless of study drug relationship [5, 9]: 0 n (%)
- Fatigue, AE regardless of study drug relationship [5, 9]: 0 n (%)
- Hyperglycaemia, AE regardless of study drug relationship [5, 9]: 0 n (%)
- Hypophosphatemia, AE regardless of study drug relationship [5, 9]: 0 n (%)
- Nausea, AE regardless of study drug relationship [5, 9]: 0 n (%)
- Tumour pain, AE regardless of study drug relationship [5, 9]: 0 n (%)
- Chills, AE regardless of study drug relationship [5, 10]: 2 (20) n (%)
- Diarrhoea, AE regardless of study drug relationship [5, 10]: 5 (50) n (%)
- Fatigue, AE regardless of study drug relationship [5, 10]: 2 (20) n (%)
- Hyperglycaemia, AE regardless of study drug relationship [5, 10]: 2 (20) n (%)
- Hypophosphatemia, AE regardless of study drug relationship [5, 10]: 2 (20) n (%)
- Nausea, AE regardless of study drug relationship [5, 10]: 5 (50) n (%)
- Tumour pain, AE regardless of study drug relationship [5, 10]: 2 (20) n (%)
- Incidence of chills (most commonly reported AEs) ([5]; dose-escalation phase, n=10): 20%
- Incidence of diarrhoea (most commonly reported AEs) ([5]; dose-escalation phase, n=10): 50%
- Incidence of fatigue (most commonly reported AEs) ([5]; dose-escalation phase, n=10): 20%
- Incidence of hyperglycaemia (most commonly reported AEs) ([5]; dose-escalation phase, n=10): 20%
- Incidence of hypophosphatemia (most commonly reported AEs) ([5]; dose-escalation phase, n=10): 20%
- Incidence of nausea (most commonly reported AEs) ([5]; dose-escalation phase, n=10): 50%
- Incidence of tumour pain (most commonly reported AEs) ([5]; dose-escalation phase, n=10): 20%
- Study drug-related AE: diarrhoea ([5]; dose-escalation phase, n=10): 50%
- Study drug-related AE: fatigue ([5]; dose-escalation phase, n=10): 20%
- Study drug-related AE: hyperglycaemia ([5]; dose-escalation phase, n=10): 20%
- Study drug-related AE: nausea ([5]; dose-escalation phase, n=10): 50%
- Chills, AE regardless of study drug relationship [5, 11]: 2 (20) n (%)
- Diarrhoea, AE regardless of study drug relationship [5, 11]: 5 (50) n (%)
- Fatigue, AE regardless of study drug relationship [5, 11]: 3 (30) n (%)
- Hyperglycaemia, AE regardless of study drug relationship [5, 11]: 3 (30) n (%)
- Hypophosphatemia, AE regardless of study drug relationship [5, 11]: 3 (30) n (%)
- Nausea, AE regardless of study drug relationship [5, 11]: 5 (50) n (%)
- Tumour pain, AE regardless of study drug relationship [5, 11]: 2 (20) n (%)
- Weight decreased, AE regardless of study drug relationship [5, 11]: 2 (20) n (%)
- Incidence of chills (most commonly reported AEs) ([5]; overall safety, n=10): 20%
- Incidence of decreased weight (most commonly reported AEs) ([5]; overall safety, n=10): 20%
- Incidence of diarrhoea (most commonly reported AEs) ([5]; overall safety, n=10): 50%
- Incidence of fatigue (most commonly reported AEs) ([5]; overall safety, n=10): 30%
- Incidence of hyperglycaemia (most commonly reported AEs) ([5]; overall safety, n=10): 30%
- Incidence of hypophosphatemia (most commonly reported AEs) ([5]; overall safety, n=10): 30%
- Incidence of nausea (most commonly reported AEs) ([5]; overall safety, n=10): 50%
- Incidence of tumour pain (most commonly reported AEs) ([5]; overall safety, n=10): 20%
- Study drug-related AE: diarrhoea ([5]; overall safety, n=10): 50%
- Study drug-related AE: fatigue ([5]; overall safety, n=10): 20%
- Study drug-related AE: hyperglycaemia ([5]; overall safety, n=10): 30%
- Study drug-related AE: hypophosphatemia ([5]; overall safety, n=10): 20%
- Study drug-related AE: nausea ([5]; overall safety, n=10): 50%
- Study drug-related AE: weight decrease ([5]; overall safety, n=10): 20%
- Study drug-related AEs, patients with any ([5]; overall safety, n=10): 80%
- Grade 3 or 4 drug-related AEs ([5]; overall safety, diarrhoea and nausea in one patient, hypophosphatemia in one patient, n=10): 20%
